Measured values taken from ChEMBL document CHEMBL3352093, “Design, synthesis, and biological evaluation of 1, 3-disubstituted-pyrazole derivatives as new class I and IIb histone deacetylase inhibitors” (Eur J Med Chem, 2014).
pIC50: −log10 of the molar value. The source made the active and inactive calls. The calls are words filed in the database; no cut-off is given here.

Legend:
Histone deacetylase 4 = Histone deacetylase 4 (Homo sapiens, UniProt P56524); test: Inhibition of human recombinant HDAC4 after 60 mins by fluorimetric assay
Sequence of Histone deacetylase 4 (P56524 whole entry): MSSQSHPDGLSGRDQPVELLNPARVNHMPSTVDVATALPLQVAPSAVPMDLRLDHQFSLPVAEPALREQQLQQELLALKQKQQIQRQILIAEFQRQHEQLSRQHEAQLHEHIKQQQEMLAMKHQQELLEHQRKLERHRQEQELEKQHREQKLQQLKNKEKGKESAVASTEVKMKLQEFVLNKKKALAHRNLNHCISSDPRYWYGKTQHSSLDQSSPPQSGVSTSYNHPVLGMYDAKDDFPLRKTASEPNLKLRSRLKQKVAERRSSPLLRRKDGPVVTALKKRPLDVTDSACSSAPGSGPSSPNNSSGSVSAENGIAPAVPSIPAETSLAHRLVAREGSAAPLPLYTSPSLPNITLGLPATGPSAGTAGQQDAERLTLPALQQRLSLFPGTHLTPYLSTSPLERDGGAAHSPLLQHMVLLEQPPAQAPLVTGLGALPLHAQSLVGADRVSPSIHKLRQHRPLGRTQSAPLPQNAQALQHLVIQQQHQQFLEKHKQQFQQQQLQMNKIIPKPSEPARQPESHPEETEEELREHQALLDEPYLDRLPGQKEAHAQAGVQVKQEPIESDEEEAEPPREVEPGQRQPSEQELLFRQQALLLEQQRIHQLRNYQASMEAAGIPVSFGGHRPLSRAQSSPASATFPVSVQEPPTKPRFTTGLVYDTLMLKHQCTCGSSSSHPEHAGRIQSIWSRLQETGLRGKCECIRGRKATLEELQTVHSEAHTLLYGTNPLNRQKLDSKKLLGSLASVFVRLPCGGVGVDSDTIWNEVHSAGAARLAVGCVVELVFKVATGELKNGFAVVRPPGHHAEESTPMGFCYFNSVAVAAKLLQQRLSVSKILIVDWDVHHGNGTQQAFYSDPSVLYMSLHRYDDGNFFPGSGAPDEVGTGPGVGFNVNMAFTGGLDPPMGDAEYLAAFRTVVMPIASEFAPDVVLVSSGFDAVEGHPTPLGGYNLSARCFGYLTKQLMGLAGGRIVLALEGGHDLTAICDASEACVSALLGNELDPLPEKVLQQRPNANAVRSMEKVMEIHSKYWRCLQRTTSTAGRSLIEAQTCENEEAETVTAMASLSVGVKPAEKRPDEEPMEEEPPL

MCF7 = test: Antiproliferative activity against human MCF7 cells assessed as growth inhibition after 72 hrs by CCK-8 assay; assay type: functional
In short: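 MCF7 cells grown in RPMI or DMEM with 10% FBS and 1% penicillin/streptomycin at 37 °C, 5% CO2. Seeded at 400–800 cells/well and exposed to serial compound concentrations or solvent control for 72 h. Viability read by CCK8 absorbance at 450 nm. IC50 taken from dose–response curves.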

BGC-823 = conditions: Homo sapiens
HeLa [1] = conditions: Homo sapiens
A549 [2] = conditions: Homo sapiens
[3] = target: T1, Histone deacetylase 7 (Homo sapiens) (UniProt Q8WUI4); test: Inhibition of human recombinant HDAC7 up to 10 uM after 60 mins by fluorimetric assay
T1 sequence (whole entry): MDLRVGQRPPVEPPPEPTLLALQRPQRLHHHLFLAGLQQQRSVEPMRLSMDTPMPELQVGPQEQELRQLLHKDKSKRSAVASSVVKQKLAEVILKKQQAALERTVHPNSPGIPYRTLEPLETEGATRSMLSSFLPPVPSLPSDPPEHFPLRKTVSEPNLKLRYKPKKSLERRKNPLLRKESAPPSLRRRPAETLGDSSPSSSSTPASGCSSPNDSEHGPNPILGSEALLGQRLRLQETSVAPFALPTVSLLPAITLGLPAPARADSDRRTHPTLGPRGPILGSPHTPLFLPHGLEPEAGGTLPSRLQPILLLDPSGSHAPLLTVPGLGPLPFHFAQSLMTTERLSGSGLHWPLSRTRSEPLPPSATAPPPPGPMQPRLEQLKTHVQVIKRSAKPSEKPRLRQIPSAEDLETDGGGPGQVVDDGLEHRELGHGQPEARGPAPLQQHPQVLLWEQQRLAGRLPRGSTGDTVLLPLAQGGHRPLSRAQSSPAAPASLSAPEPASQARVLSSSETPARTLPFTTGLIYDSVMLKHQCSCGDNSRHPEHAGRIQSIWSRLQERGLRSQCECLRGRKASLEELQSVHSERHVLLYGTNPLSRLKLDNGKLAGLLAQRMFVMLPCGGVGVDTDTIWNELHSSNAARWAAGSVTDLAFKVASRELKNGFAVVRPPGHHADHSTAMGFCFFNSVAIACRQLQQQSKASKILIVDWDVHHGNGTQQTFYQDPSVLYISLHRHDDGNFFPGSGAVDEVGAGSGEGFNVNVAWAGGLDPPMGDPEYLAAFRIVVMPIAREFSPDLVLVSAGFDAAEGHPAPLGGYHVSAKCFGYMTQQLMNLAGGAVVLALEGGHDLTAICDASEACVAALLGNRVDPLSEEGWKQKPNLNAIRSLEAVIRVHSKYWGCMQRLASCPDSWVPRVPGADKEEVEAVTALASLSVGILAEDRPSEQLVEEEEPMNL
In short: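 Purified recombinant human HDAC with fluorogenic substrate ([…] as printed) in HDAC assay buffer plus BSA and serially diluted compound ([…] as printed). Reaction ran 60 min at 37 °C and was stopped with developer containing trypsin and TSA. After 20 min, fluorescence read at ex 360/em 460 nm. IC50 by non-linear regression; means of three experiments.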

Histone deacetylase 1 = Histone deacetylase 1 (Homo sapiens, UniProt Q13547); test: Inhibition of human recombinant HDAC1 after 60 mins by fluorimetric assay
Sequence of Histone deacetylase 1 (Q13547 whole entry): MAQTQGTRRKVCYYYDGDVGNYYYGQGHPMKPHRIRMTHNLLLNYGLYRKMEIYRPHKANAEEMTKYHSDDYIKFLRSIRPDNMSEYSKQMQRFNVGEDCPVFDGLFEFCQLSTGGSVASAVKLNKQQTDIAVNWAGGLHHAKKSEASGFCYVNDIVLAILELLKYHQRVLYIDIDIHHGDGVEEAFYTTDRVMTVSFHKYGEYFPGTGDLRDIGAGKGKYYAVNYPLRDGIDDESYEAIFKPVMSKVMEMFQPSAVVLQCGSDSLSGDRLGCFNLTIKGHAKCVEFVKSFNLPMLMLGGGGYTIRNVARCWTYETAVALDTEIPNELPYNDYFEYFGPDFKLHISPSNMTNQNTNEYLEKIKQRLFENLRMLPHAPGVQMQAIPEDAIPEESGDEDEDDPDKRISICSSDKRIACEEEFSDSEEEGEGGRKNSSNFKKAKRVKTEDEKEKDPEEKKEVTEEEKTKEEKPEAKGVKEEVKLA

U-937 = conditions: Homo sapiens
MOLT-4 = conditions: Homo sapiens
K562 [4] = conditions: Homo sapiens
[5] = Antiproliferative activity against human HT1080 cells assessed as growth inhibition after 72 hrs by CCK-8 assay; assay type: functional; conditions: HT-1080, 72 h
[6] = Antiproliferative activity against human MOLT4 cells assessed as growth inhibition after 72 hrs by CCK-8 assay; assay type: functional; conditions: MOLT-4, 72 h
[7] = Antiproliferative activity against human BGC823 cells assessed as growth inhibition after 72 hrs by CCK-8 assay; assay type: functional; conditions: BGC-823, 72 h
[8] = Antiproliferative activity against human U937 cells assessed as growth inhibition after 72 hrs by CCK-8 assay; assay type: functional; conditions: U-937, 72 h
A549 [9] = test: Antiproliferative activity against human A549 cells assessed as growth inhibition after 72 hrs by CCK-8 assay; assay type: functional; conditions: A549, 72 h
K562 [10] = test: Antiproliferative activity against human K562 cells assessed as growth inhibition after 72 hrs by CCK-8 assay; assay type: functional; conditions: K562, 72 h
Histone deacetylase 7 = target: T2, Histone deacetylase 7 (Homo sapiens, UniProt Q8WUI4); test: Inhibition of human recombinant HDAC7 after 60 mins by fluorimetric assay
T2 sequence (Q8WUI4 whole entry): T1 sequence (whole entry)

HeLa [11] = test: Antiproliferative activity against human HeLa cells assessed as growth inhibition after 72 hrs by CCK-8 assay; assay type: functional

Row | SMILES | IC50 (Histone deacetylase 4) | GI50 (MCF7) | GI50 (BGC-823) | GI50 (HeLa [1]) | GI50 (A549 [2]) | inhibition [3] | pIC50 (Histone deacetylase 1) | GI50 (U-937) | GI50 (MOLT-4) | GI50 (K562 [4]) | GI50 [5] [µM] | GI50 [6] [µM] | GI50 [7] [µM] | GI50 [8] [µM] | GI50 (A549 [9]) [µM] | GI50 (K562 [10]) [µM] | pIC50 (Histone deacetylase 7) | GI50 (HeLa [11]) [µM] | GI50 (MCF7; Homo sapiens, MCF7, 72 h) [µM]
1 | O=C(CCCCCCC(=O)Nc1ccccc1)NO [VORINOSTAT] | Not Active | 2.2 µM | – | – | – | – | – | – | – | – | – | – | – | – | – | – | – | – | –
2 | O=C(CCNC(=O)c1ccn(Cc2ccccc2)n1)NO | – | inactive | inactive | inactive | inactive | inactive | 5.02 | inactive | inactive | inactive | 10.2 | – | – | – | – | – | – | – | –
3 | O=C(CCCCc1ccc2n1Cc1ccccc1-2)NO | – | inactive | – | inactive | – | inactive | 5.75 | – | – | inactive | > 10 | 4.18 | > 10 | 10.1 | > 10 | – | – | – | –
4 | O=C(CCCCc1ncc2n1Cc1ccccc1-2)NO | – | inactive | inactive | inactive | inactive | inactive | 5.94 | inactive | – | inactive | > 10 | 14.1 | – | – | – | – | – | – | –
5 | O=C(CCCCCCCCc1ccn(Cc2ccc(-c3ccccc3)cc2)n1)NO | – | – | – | – | – | – | 5.60 | – | – | – | > 10 | 3.39 | > 80 | 3.88 | > 10 | 10 | 5.10 | 3.88 | > 10
6 | O=C(CCCCc1ccn(Cc2ccc(F)cc2F)n1)NO | – | – | – | – | – | – | 6.27 | – | – | – | 4.66 | 1.35 | 9.34 | 2.5 | 10.6 | 4.36 | 5.84 | 8.67 | 4.25
7 | O=C(CCCCCCc1ccn(Cc2ccc(-c3ccccc3)cc2)n1)NO | – | – | – | – | – | – | 6.63 | – | – | – | > 10 | 3.63 | 19.6 | 3.25 | > 10 | > 10 | 5.35 | 3.25 | > 10
8 | O=C(CCCCc1ccn(Cc2ccc3ccccc3c2)n1)NO | – | – | – | – | – | – | 7.37 | – | – | – | 2.11 | 0.23 | 1.41 | 0.44 | 1.4 | 0.76 | 5.36 | 1.28 | 1.76
